Consider 32 compounds from ChEMBL document CHEMBL3124823, “1,2,3-Triazole-containing derivatives of rupestonic acid: click-chemical synthesis and antiviral activities against influenza viruses” (Eur J Med Chem, 2014).

Molecules are shown by their SMILES. ≈ marks a conversion by molar mass, not a printed value. A value given as a limit tells only on which side of the number the result lay.

What is called IC50 is the concentration needed to halve the response being measured.

The experiment concerns Influenza A virus. Briefly: Antiviral activity against oseltamivir-resistant Influenza A virus (A/Tianjinjinnan/15/2009/H1N1) infected in MDCK cells assessed as inhibition of virus-induced cytopathicity after 40 hrs. The class given is functional, organism-based. Conditions: A/Tianjin-Jinnan/15/2009(H1N1). In short, it runs like this: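 CPE reduction in MDCK cells: cells grown 24 h at 37 °C, 5% CO2, then infected and held 2 h at 37 °C before the inoculum was removed. Threefold serial drug dilutions (8 levels from 20 mg/mL DMSO stocks) were added and incubated 40 h at 37 °C. CPE inhibition was scored against cell and virus controls to give IC50. Ribavirin and oseltamivir were the controls.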
For orientation: Cytopathic effects are the visible damage that an infection or toxin causes in cultured cells.
In the case of `C=C(C(=O)OCc1cn(Cc2ccccc2Cl)nn1)[C@@H]1CC[C@H](C)[C@@H]2CC(=O)C(C)=C2C1`, the IC50 turned out to be 59.2 µg/mL (≈ 130 µM).

On to `C=C(C(=O)NCc1cn(C2CCCCC2)nn1)[C@@H]1CC[C@H](C)[C@@H]2CC(=O)C(C)=C2C1`, for which the half-maximal inhibitory concentration (IC50) was 22.2 µg/mL (≈ 54.1 µM).

Turning to `C=C(C(=O)NCc1cn(Cc2cccc(F)c2)nn1)[C@@H]1CC[C@H](C)[C@@H]2CC(=O)C(C)=C2C1`, the IC50 is more than 22.2 µg/mL.

Regarding `C=C(C(=O)NCc1cn(Cc2ccc(OC)cc2)nn1)[C@@H]1CC[C@H](C)[C@@H]2CC(=O)C(C)=C2C1`, the IC50 was more than 22.2 µg/mL.

Turning to `C=C(C(=O)OCc1cn(Cc2ccc(C)cc2)nn1)[C@@H]1CC[C@H](C)[C@@H]2CC(=O)C(C)=C2C1`, the IC50 was more than 22.2 µg/mL.

For `NC(=O)c1ncn([C@@H]2O[C@H](CO)[C@@H](O)[C@H]2O)n1` [RIBAVIRIN], the IC50 worked out at 6.5 µg/mL (≈ 26.6 µM).

In the case of `C=C(C(=O)NCc1cn(Cc2ccccc2)nn1)[C@@H]1CC[C@H](C)[C@@H]2CC(=O)C(C)=C2C1`, the half-inhibitory concentration (IC50) is more than 22.2 µg/mL.

Regarding `C=C(C(=O)OCc1cn(Cc2ccccc2C)nn1)[C@@H]1CC[C@H](C)[C@@H]2CC(=O)C(C)=C2C1`, the 50% inhibitory concentration (IC50) is more than 22.2 µg/mL.

For the compound `C=C(C(=O)NCc1cn(Cc2cccc(C)c2)nn1)[C@@H]1CC[C@H](C)[C@@H]2CC(=O)C(C)=C2C1`, the IC50 was more than 22.2 µg/mL.

Consider `C=C(C(=O)NCc1cn(Cc2cccc(OC)c2)nn1)[C@@H]1CC[C@H](C)[C@@H]2CC(=O)C(C)=C2C1`, for which the IC50 was more than 22.2 µg/mL.

With `C=C(C(=O)NCc1cn(Cc2ccc(Cl)cc2)nn1)[C@@H]1CC[C@H](C)[C@@H]2CC(=O)C(C)=C2C1`, the IC50 was more than 2.47 µg/mL.

In the case of `C=C(C(=O)OCc1cn(Cc2ccccc2F)nn1)[C@@H]1CC[C@H](C)[C@@H]2CC(=O)C(C)=C2C1`, the IC50 is more than 22.2 µg/mL.

For the compound `C=C(C(=O)NCc1cn(Cc2ccc(C)cc2)nn1)[C@@H]1CC[C@H](C)[C@@H]2CC(=O)C(C)=C2C1`, the IC50 was more than 22.2 µg/mL.

Regarding `C=C(C(=O)OCc1cn(Cc2cccc(Cl)c2)nn1)[C@@H]1CC[C@H](C)[C@@H]2CC(=O)C(C)=C2C1`, the IC50 was more than 66.7 µg/mL.

As for `C=C(C(=O)OCc1cn(Cc2cccc(OC)c2)nn1)[C@@H]1CC[C@H](C)[C@@H]2CC(=O)C(C)=C2C1`, the IC50 is more than 22.2 µg/mL.

As to `C=C(C(=O)OCc1cn(Cc2ccccc2)nn1)[C@@H]1CC[C@H](C)[C@@H]2CC(=O)C(C)=C2C1`, the IC50 is more than 7.41 µg/mL.

Take `C=C(C(=O)OCc1cn(Cc2ccc(F)cc2)nn1)[C@@H]1CC[C@H](C)[C@@H]2CC(=O)C(C)=C2C1`: the concentration for half-maximal inhibition (IC50) is more than 22.2 µg/mL.

Take `C=C(C(=O)NCc1cn(Cc2ccc(F)cc2)nn1)[C@@H]1CC[C@H](C)[C@@H]2CC(=O)C(C)=C2C1`: the IC50 is more than 66.7 µg/mL.

With `C=C(C(=O)NCc1cn(C2C=CCCC2)nn1)[C@@H]1CC[C@H](C)[C@@H]2CC(=O)C(C)=C2C1` (some centres not stated), the IC50 was 19.7 µg/mL (≈ 48.3 µM).

In the case of `CCOC(=O)C1=C[C@@H](OC(CC)CC)[C@H](NC(C)=O)[C@@H](N)C1` [OSELTAMIVIR], the IC50 is more than 500 µg/mL.

With `C=C(C(=O)NCc1cn(Cc2ccc(Cl)c(Cl)c2)nn1)[C@@H]1CC[C@H](C)[C@@H]2CC(=O)C(C)=C2C1`, the IC50 turned out to be 22.2 µg/mL (≈ 45.6 µM).

Consider `C=C(C(=O)OCc1cn(C2CCCCC2)nn1)[C@@H]1CC[C@H](C)[C@@H]2CC(=O)C(C)=C2C1`, for which the IC50 was found to be 59.2 µg/mL (≈ 144 µM).

With `C=C(C(=O)OCc1cn(Cc2ccc(Cl)cc2)nn1)[C@@H]1CC[C@H](C)[C@@H]2CC(=O)C(C)=C2C1`, the IC50 is more than 22.2 µg/mL.

Regarding `C=C(C(=O)NCc1cn(Cc2cccc(Cl)c2)nn1)[C@@H]1CC[C@H](C)[C@@H]2CC(=O)C(C)=C2C1`, the IC50 is more than 7.41 µg/mL.

For the compound `C=C(C(=O)NCc1cn(Cc2ccccc2Cl)nn1)[C@@H]1CC[C@H](C)[C@@H]2CC(=O)C(C)=C2C1`, the IC50 was more than 7.41 µg/mL.

In the case of `C=C(C(=O)OCc1cn(Cc2cccc(F)c2)nn1)[C@@H]1CC[C@H](C)[C@@H]2CC(=O)C(C)=C2C1`, the IC50 is more than 22.2 µg/mL.

`C=C(C(=O)OCc1cn(Cc2cccc(C)c2)nn1)[C@@H]1CC[C@H](C)[C@@H]2CC(=O)C(C)=C2C1`: the IC50 came out at 19.7 µg/mL (≈ 45.5 µM).

Take `C=C(C(=O)OCc1cn(Cc2ccc(OC)cc2)nn1)[C@@H]1CC[C@H](C)[C@@H]2CC(=O)C(C)=C2C1`: the IC50 came out at 22.2 µg/mL (≈ 49.4 µM).

Consider `C=C(C(=O)OCc1cn(C2C=CCCC2)nn1)[C@@H]1CC[C@H](C)[C@@H]2CC(=O)C(C)=C2C1` (some centres not stated), for which the IC50 was more than 7.41 µg/mL.

As to `C=C(C(=O)OCc1cn(Cc2ccc(Cl)c(Cl)c2)nn1)[C@@H]1CC[C@H](C)[C@@H]2CC(=O)C(C)=C2C1`, the concentration for half-maximal inhibition (IC50) is more than 7.41 µg/mL.

In the case of `C=C(C(=O)NCc1cn(Cc2ccccc2F)nn1)[C@@H]1CC[C@H](C)[C@@H]2CC(=O)C(C)=C2C1`, the concentration for half-maximal inhibition (IC50) is more than 66.7 µg/mL.

Turning to `C=C(C(=O)NCc1cn(Cc2ccccc2C)nn1)[C@@H]1CC[C@H](C)[C@@H]2CC(=O)C(C)=C2C1`, the IC50 was more than 22.2 µg/mL.
